Experimental data taken from ChEMBL document CHEMBL2057147, “Synthesis and in vitro antitumor activity of novel scopoletin derivatives” (Bioorg Med Chem Lett, 2012).
Activity calls are given as the source filed them. No cut-off for these calls is given here.

Tests used:
MDA-MB-231 [1] = experiment: Antiproliferative activity against human MDA-MB-231 cells at 20 uM after 72 hrs by crystal violet staining method relative to control; type: functional
Procedure, shortened: (§1)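 Single-concentration growth inhibition in MCF-7 and MDA-MB 231 cells at 10 and 20 µM after 72 h, given as corrected treated/control percentage (T/C_corr %).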

MCF7 [2] = experiment: Antiproliferative activity against human MCF7 cells after 72 hrs by crystal violet staining method; type: functional, cell-based; details: for IC50: MCF7, 72 h
Procedure, shortened: (§2)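 Cells seeded at a known number in 96-well plates and exposed to increasing compound concentrations for 72 h; IC50 taken from the concentration–growth-inhibition data.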

MCF7 [3] = experiment: Antiproliferative activity against human MCF7 cells at 20 uM after 72 hrs by crystal violet staining method relative to control; type: functional; procedure, shortened: as §1
HT-29 [4] = experiment: Antiproliferative activity against human HT-29 cells after 72 hrs by crystal violet staining method; type: functional, cell-based; details: for IC50: HT-29, 72 h; procedure, shortened: as §2
MDA-MB-231 [5] = experiment: Antiproliferative activity against human MDA-MB-231 cells after 72 hrs by crystal violet staining method; type: functional, cell-based; details: for IC50: MDA-MB-231, 72 h; procedure, shortened: as §2
MDA-MB-231 [6] = experiment: Cytostatic activity against human MDA-MB-231 cells at 20 uM after 72 hrs by crystal violet staining method relative to control; type: functional; procedure, shortened: as §1
MDA-MB-231 [7] = experiment: Induction of apoptosis in human MDA-MB-231 cells assessed as caspase3 activation at 10 uM after 24 hrs by fluorescence detection assay; type: functional, cell-based
U2OS = experiment: Induction of apoptosis in human U2OS cells assessed as caspase3 activation at 10 uM after 24 hrs by fluorescence detection assay; type: functional, cell-based
MCF7 [8] = experiment: Ratio of scopoletin IC50 to compound IC50 for human MCF7 cells; type: functional
MDA-MB-231 [9] = experiment: Ratio of scopoletin IC50 to compound IC50 for human MDA-MB-231 cells; type: functional
MCF7 [10] = experiment: Cytostatic activity against human MCF7 cells at 20 uM after 72 hrs by crystal violet staining method relative to control; type: functional; procedure, shortened: as §1
HT-29 [11] = experiment: Ratio of scopoletin IC50 to compound IC50 for human HT-29 cells; type: functional
HT-29 [12] = experiment: Antiproliferative activity against human HT-29 cells at 1.25 to 20 uM up to 144 hrs by crystal violet staining method; type: functional, cell-based
Procedure, shortened: (§3)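 Time course at 1.25, 2.5, 5, 10 and 20 µM, with growth inhibition read as corrected treated/control percentage (T/C_corr %) at several incubation times over about 140 h.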

MCF7 [13] = experiment: Antiproliferative activity against human MCF7 cells at 1.25 to 20 uM up to 144 hrs by crystal violet staining method; type: functional, cell-based; procedure, shortened: as §3
MDA-MB-231 [14] = experiment: Cytocidal activity against human MDA-MB-231 cells at 10 uM after 72 hrs by crystal violet staining method; type: functional, cell-based; procedure, shortened: as §1
MCF7 [15] = experiment: Cytocidal activity against human MCF7 cells at 10 uM after 72 hrs by crystal violet staining method; type: functional, cell-based; procedure, shortened: as §1
MDA-MB-231 [16] = experiment: Cytocidal activity against human MDA-MB-231 cells at 20 uM after 72 hrs by crystal violet staining method relative to control; type: functional; procedure, shortened: as §1
MCF7 [17] = experiment: Cytocidal activity against human MCF7 cells at 20 uM after 72 hrs by crystal violet staining method relative to control; type: functional; procedure, shortened: as §1

Structure (SMILES) | T/C (MDA-MB-231 [1]) | IC50 (MCF7 [2]) | T/C (MCF7 [3]) | IC50 (HT-29 [4]) | IC50 (MDA-MB-231 [5]) | also measured
COc1cc2ccc(=O)oc2cc1OCC(=O)Nc1ccc(Cl)cc1 | <50% | 19.5 µM | <50% | 18.1 µM | 19.3 µM | 
COc1cc2cc(NC(C)=O)c(=O)oc2cc1OCC(=O)Nc1ccc(Cl)cc1 |  |  |  |  |  | Activity (MCF7 [2]): Active; Activity (HT-29 [4]): Active; Activity (MDA-MB-231 [5]): Active
COc1ccccc1NC(=O)COc1cc2oc(=O)c(NC(C)=O)cc2cc1OC | <50% | 17.9 µM | <50% | 19.1 µM | 14.7 µM | 
COc1cc2cc(NC(C)=O)c(=O)oc2cc1OCC(=O)Nc1ccc(F)cc1 |  |  |  |  |  | Activity (MCF7 [2]): Active; Activity (HT-29 [4]): Active; Activity (MDA-MB-231 [5]): Active
COc1cc2cc(NC(C)=O)c(=O)oc2cc1OCC(=O)Nc1cccc(C(C)=O)c1 |  |  |  |  |  | Activity (MCF7 [2]): Active; Activity (HT-29 [4]): Active; Activity (MDA-MB-231 [5]): Active
COc1cc2cc(NC(C)=O)c(=O)oc2cc1OCC(=O)Nc1ccc(C(C)(C)C)cc1 |  | 3.9 µM |  | 4.3 µM | 4.5 µM | T/C (MDA-MB-231 [6]): 0%; Activity (MDA-MB-231 [7]): inactive; Activity (U2OS): inactive; Ratio IC50 (MCF7 [8]): 12; Ratio IC50 (MDA-MB-231 [9]): 12; T/C (MCF7 [10]): 0%; Ratio IC50 (HT-29 [11]): 12; Activity (HT-29 [12]): Active; Activity (MCF7 [13]): Active
COc1cc2ccc(=O)oc2cc1OCC(=O)Nc1ccc(F)c(Cl)c1 | <50% | 6.5 µM | <50% | 7.6 µM | 6.3 µM | Activity (MDA-MB-231 [14]): Active; Ratio IC50 (MCF7 [8]): 12; Ratio IC50 (MDA-MB-231 [9]): 12; Ratio IC50 (HT-29 [11]): 12; Activity (MCF7 [15]): Active
COc1cc2cc(NC(C)=O)c(=O)oc2cc1OCC(=O)Nc1ccc(C)cc1 | <50% | 19 µM | <50% | > 20 µM | 13.9 µM | 
O=c1[nH]cc(F)c(=O)[nH]1 [FLUOROURACIL] |  | 4.7 µM |  |  |  | 
COc1cc2ccc(=O)oc2cc1O [SCOPOLETIN] |  | > 100 µM |  | > 100 µM | > 100 µM | 
COc1ccc(NC(=O)COc2cc3oc(=O)c(NC(C)=O)cc3cc2OC)cc1OC | <50% | 14.9 µM | <50% | > 20 µM | 8.4 µM | 
COc1cc2ccc(=O)oc2cc1OCC(=O)Nc1ccc(C(C)(C)C)cc1 |  | 10.1 µM |  | 19.6 µM | 8.1 µM | T/C (MDA-MB-231 [16]): <0%; T/C (MCF7 [17]): <0%
